The record followed here is ChEMBL document CHEMBL1155155, “Single-dose pharmacokinetics of intravenous itraconazole and hydroxypropyl-beta-cyclodextrin in infants, children, and adolescents” (Antimicrob Agents Chemother, 2007).

Data set [1] can be described thus: AUC (0 to 24 hrs) in children of >6-12 yrs age at risk for fungal infection at 2.5 mg/kg, iv in 0.1 g/kg hydroxypropyl-beta-cyclodextrin administered as single dose. The note with it: human, plasma. Further details: time < 24 hr, dose 2.5 mg/kg, route intravenous. It is filed as ADME, organism-based. In outline:
(§1)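 Single 1-h IV infusion. Plasma sampled from the contralateral limb predose and at 1–120 h (>2 y) or 1–96 h (<2 y). Itraconazole was extracted with internal standard and quantified by C18 HPLC with UV 263 nm detection, linear range 2–2,000 ng/ml. Noncompartmental analysis: Cmax by inspection, AUC0-24 by trapezoidal rule, AUC extrapolated via λz, CL and Vz from AUC0-∞.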

Data set [2] is described as follows: AUC (0 to 24 hrs) in adolescents of >12-16 yrs age at risk for fungal infection at 2.5 mg/kg, iv in 0.1 g/kg hydroxypropyl-beta-cyclodextrin administered as single dose. The class given is ADME, organism-based. Further details: time < 24 hr, dose 2.5 mg/kg, route intravenous. The note with it: human, plasma. In outline: as §1
Data set [3] in a line: AUC (0 to 24 hrs) in human at risk for fungal infection at 2.5 mg/kg, iv in 0.1 g/kg hydroxypropyl-beta-cyclodextrin administered as single dose. It is filed as ADME, organism-based. Also noted: time < 24 hr, dose 2.5 mg/kg, route intravenous. The note with it: plasma. In outline: as §1
Data set [4] has as its system Homo sapiens. The data set can be described thus: Cmax in infants of 0.6-2 yrs age at risk for fungal infection assessed as hydroxyitraconazole level at 2.5 mg/kg, iv in 0.1 g/kg hydroxypropyl-beta-cyclodextrin administered as single dose. The class given is ADME, organism-based. Further details: dose 2.5 mg/kg, route intravenous. The note with it: in vivo. Put shortly:
(§2)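 Single constant-rate IV infusion over 1 h. Heparinised venous plasma was drawn predose and at 1–120 h (>2 yr) or 1–96 h (<2 yr, randomised to the itraconazole/metabolite arm), then stored at –20°C. Analysis used borate-buffered liquid-liquid extraction with internal standard, C18 HPLC and UV detection at 263 nm, linear 5–5,000 ng/ml. Individual Cmax was read by visual inspection, noncompartmental.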

In data set [5] the test system is Homo sapiens. Nature of the data set: Tmax in infants of 0.6-2 yrs age at risk for fungal infection assessed as hydroxyitraconazole level at 2.5 mg/kg, iv in 0.1 g/kg hydroxypropyl-beta-cyclodextrin administered as single dose. The class given is ADME, organism-based. Further details: dose 2.5 mg/kg, route intravenous. As to conditions: in vivo. Put shortly:
(§3)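 Single 1-h constant-rate IV infusion. Venous plasma sampled predose and to 120 h (>2 y) or 96 h (<2 y), then stored at –20°C. Hydroxyitraconazole was measured by borate/isoamylalcohol-heptane extraction, HCl back-extraction, C18 HPLC and UV 263 nm, with a linear range of 5–5,000 ng/ml. Noncompartmental analysis: Cmax and tmax by inspection, AUC0-24 by trapezoidal rule.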

In data set [6] the test system is Homo sapiens. The data set can be described thus: AUC (0 to 24 hrs) in infants of 0.6-2 yrs age at risk for fungal infection assessed as hydroxyitraconazole level at 2.5 mg/kg, iv in 0.1 g/kg hydroxypropyl-beta-cyclodextrin administered as single dose. The class given is ADME, organism-based, Plasma. Also noted: time < 24 hr, dose 2.5 mg/kg, route intravenous. As to conditions: in vivo. In outline: as §3

The subject of data set [7] is Homo sapiens. The data set can be described thus: Half life in infants of 0.6-2 yrs age at risk for fungal infection assessed as hydroxyitraconazole level at 2.5 mg/kg, iv in 0.1 g/kg hydroxypropyl-beta-cyclodextrin administered as single dose. It is filed as ADME, organism-based. As to conditions: in vivo. Also noted: dose 2.5 mg/kg, route intravenous. Put shortly: as §3

Data set [8] concerns Homo sapiens. Nature of the data set: Cmax in human at risk for fungal infection assessed as hydroxyitraconazole level at 2.5 mg/kg, iv in 0.1 g/kg hydroxypropyl-beta-cyclodextrin administered as single dose. The note with it: in vivo. It is filed as ADME, organism-based. Also noted: dose 2.5 mg/kg, route intravenous. In outline:
as §2

In data set [9] the test system is Homo sapiens. The data set can be described thus: Tmax in human at risk for fungal infection assessed as hydroxyitraconazole level at 2.5 mg/kg, iv in 0.1 g/kg hydroxypropyl-beta-cyclodextrin administered as single dose. It is filed as ADME, organism-based. Further details: dose 2.5 mg/kg, route intravenous. As to conditions: in vivo. Put shortly: as §3
Data set [10] relates to Homo sapiens. Nature of the data set: AUC (0 to 24 hrs) in human at risk for fungal infection assessed as hydroxyitraconazole level at 2.5 mg/kg, iv in 0.1 g/kg hydroxypropyl-beta-cyclodextrin administered as single dose. It is filed as ADME, organism-based, Plasma. Also noted: time < 24 hr, dose 2.5 mg/kg, route intravenous. The note with it: in vivo. In outline: as §3

Data set [11] has as its system Homo sapiens. The data set can be described thus: Half life in human at risk for fungal infection assessed as hydroxyitraconazole level at 2.5 mg/kg, iv in 0.1 g/kg hydroxypropyl-beta-cyclodextrin administered as single dose. The class given is ADME, organism-based. Also noted: dose 2.5 mg/kg, route intravenous. As to conditions: in vivo. In outline: as §3
The test system of data set [12] is Homo sapiens. The data set can be described thus: Cmax in children of >2-6 yrs age at risk for fungal infection assessed as hydroxyitraconazole level at 2.5 mg/kg, iv in 0.1 g/kg hydroxypropyl-beta-cyclodextrin administered as single dose. The class given is ADME, organism-based. Also noted: dose 2.5 mg/kg, route intravenous. The note with it: in vivo. Put shortly: as §2

In data set [13] the test system is Homo sapiens. The data set can be described thus: Tmax in children of >2-6 yrs age at risk for fungal infection assessed as hydroxyitraconazole level at 2.5 mg/kg, iv in 0.1 g/kg hydroxypropyl-beta-cyclodextrin administered as single dose. Also noted: dose 2.5 mg/kg, route intravenous. As to conditions: in vivo. It is filed as ADME, organism-based. In outline:
as §3

The subject of data set [14] is Homo sapiens. Nature of the data set: AUC (0 to 24 hrs) in children of >2-6 yrs age at risk for fungal infection assessed as hydroxyitraconazole level at 2.5 mg/kg, iv in 0.1 g/kg hydroxypropyl-beta-cyclodextrin administered as single dose. It is filed as ADME, organism-based, Plasma. Further details: time < 24 hr, dose 2.5 mg/kg, route intravenous. The note with it: in vivo. In outline:
as §3

Data set [15] has as its system Homo sapiens. The data set can be described thus: Half life in children of >2-6 yrs age at risk for fungal infection assessed as hydroxyitraconazole level at 2.5 mg/kg, iv in 0.1 g/kg hydroxypropyl-beta-cyclodextrin administered as single dose. The note with it: in vivo. It is filed as ADME, organism-based. Further details: dose 2.5 mg/kg, route intravenous. In outline: as §3

The subject of data set [16] is Homo sapiens. The data set can be described thus: Cmax in children of >6-12 yrs age at risk for fungal infection assessed as hydroxyitraconazole level at 2.5 mg/kg, iv in 0.1 g/kg hydroxypropyl-beta-cyclodextrin administered as single dose. It is filed as ADME, organism-based. As to conditions: in vivo. Also noted: dose 2.5 mg/kg, route intravenous. In outline:
as §2

Data set [17] relates to Homo sapiens. Nature of the data set: Tmax in children of >6-12 yrs age at risk for fungal infection assessed as hydroxyitraconazole level at 2.5 mg/kg, iv in 0.1 g/kg hydroxypropyl-beta-cyclodextrin administered as single dose. The class given is ADME, organism-based. Also noted: dose 2.5 mg/kg, route intravenous. As to conditions: in vivo. Put shortly:
as §3

Data set [18] relates to Homo sapiens. Nature of the data set: AUC (0 to 24 hrs) in children of >6-12 yrs age at risk for fungal infection assessed as hydroxyitraconazole level at 2.5 mg/kg, iv in 0.1 g/kg hydroxypropyl-beta-cyclodextrin administered as single dose. It is filed as ADME, organism-based, Plasma. Further details: time < 24 hr, dose 2.5 mg/kg, route intravenous. As to conditions: in vivo. In outline: as §3

For data set [19], the system named is Homo sapiens. The data set can be described thus: Half life in children of >6-12 yrs age at risk for fungal infection assessed as hydroxyitraconazole level at 2.5 mg/kg, iv in 0.1 g/kg hydroxypropyl-beta-cyclodextrin administered as single dose. The class given is ADME, organism-based. Further details: dose 2.5 mg/kg, route intravenous. As to conditions: in vivo. Put shortly: as §3

The test system of data set [20] is Homo sapiens. Nature of the data set: Cmax in adolescents of >12-16 yrs age at risk for fungal infection assessed as hydroxyitraconazole level at 2.5 mg/kg, iv in 0.1 g/kg hydroxypropyl-beta-cyclodextrin administered as single dose. The class given is ADME, organism-based. Also noted: dose 2.5 mg/kg, route intravenous. As to conditions: in vivo. Put shortly: as §3

In data set [21] the test system is Homo sapiens. Nature of the data set: Tmax in adolescents of >12-16 yrs age at risk for fungal infection assessed as hydroxyitraconazole level at 2.5 mg/kg, iv in 0.1 g/kg hydroxypropyl-beta-cyclodextrin administered as single dose. Further details: dose 2.5 mg/kg, route intravenous. The note with it: in vivo. The class given is ADME, organism-based. In outline:
as §3

The test system of data set [22] is Homo sapiens. Nature of the data set: AUC (0 to 24 hrs) in adolescents of >12-16 yrs age at risk for fungal infection assessed as hydroxyitraconazole level at 2.5 mg/kg, iv in 0.1 g/kg hydroxypropyl-beta-cyclodextrin administered as single dose. It is filed as ADME, organism-based, Plasma. Also noted: time < 24 hr, dose 2.5 mg/kg, route intravenous. The note with it: in vivo. Put shortly: as §3

For data set [23], the system named is Homo sapiens. The data set can be described thus: Half life in adolescents of >12-16 yrs age at risk for fungal infection assessed as hydroxyitraconazole level at 2.5 mg/kg, iv in 0.1 g/kg hydroxypropyl-beta-cyclodextrin administered as single dose. The class given is ADME, organism-based. Further details: dose 2.5 mg/kg, route intravenous. The note with it: in vivo. In outline: as §3

As usually defined, the AUC(0-t) is exposure summed from dosing to a finite time, without extrapolation to infinity. A word on the Cmax: it is the maximum level reached in the sampled fluid or tissue. One may read the Tmax as the time at which the peak concentration occurs. What is called AUC is the area under the concentration-time curve, a measure of exposure. As for `CCC(C)n1ncn(-c2ccc(N3CCN(c4ccc(OCC5COC(Cn6cncn6)(c6ccc(Cl)cc6Cl)O5)cc4)CC3)cc2)c1=O` (stereo not drawn) [ITRACONAZOLE], the AUC(0-t) at 24 h is 3760 ng·h/mL in [1], 2670 ng·h/mL in [2] and 4920 ng·h/mL in data set [3]. In addition, the Cmax in the data set on Homo sapiens [4] came to 265 ng/mL; in the data set with Homo sapiens [8], 293 ng/mL; in the data set with Homo sapiens [12], 299 ng/mL; with Homo sapiens [16], 277 ng/mL; in the data set with Homo sapiens [20], 321 ng/mL. Moreover, the Tmax amounted to 4 h with Homo sapiens [5]; 2.2 h in the data set on Homo sapiens [9]; 2.9 h in the data set with Homo sapiens [13]; 1.7 h with Homo sapiens [17]; 1.2 h in the data set with Homo sapiens [21]. In addition, the AUC with Homo sapiens [6] stood at 4155 ng·h/mL; in the data set on Homo sapiens [10] it was 3811 ng·h/mL; in the data set on Homo sapiens [14], 4249 ng·h/mL; in the data set on Homo sapiens [18], 4166 ng·h/mL; in the data set on Homo sapiens [22] it was 3133 ng·h/mL. Further, the t1/2 in the data set with Homo sapiens [7] amounted to 16.6 h; in the data set on Homo sapiens [11], 13.3 h; in the data set on Homo sapiens [15], 12.7 h; in the data set on Homo sapiens [19], 14.3 h; in the data set on Homo sapiens [23], 12.3 h.
